Experiment [1] concerns A2780. Briefly: Antiproliferative activity against human A2780 cells after 2 days by Alamar blue assay. The settings on record: A2780, 48 h. (In general: Alamar Blue is a resazurin reagent that responds to reducing activity.)
The subject of experiment [2] is A2058. The experiment can be described thus: Antiproliferative activity against human A2058 cells after 96 hrs by CellTiter-Glo assay. The experiment is classed as functional, cell-based. The settings on record: A2058, 96 h. A digest of the protocol:
(§1)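 A2058 melanoma and H522 lung cancer cell lines, run at Eisai by procedures similar to those used for the H460 line; activity reported as IC50.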
For orientation: ATP-based viability assays read luminescence as a measure of living cells.

For experiment [3], the system named is NCI-H522. The experiment can be described thus: Antiproliferative activity against human NCI-H522 cells after 96 hrs by CellTiter-Glo assay. The experiment is classed as functional, cell-based. The settings on record: NCI-H522, 96 h. A digest of the protocol: as §1

SMILES strings stand for the structures.

The term IC50 denotes the point on the concentration scale where inhibition reaches its midpoint. A lower IC50 goes with greater potency. For the compound `CCCCCCCCCCC[C@H](O)[C@@H]1CC[C@@H]([C@H]2CC[C@H]([C@@H](O)CCCCCCCC[C@H](O)CCC3=C[C@H](C)OC3=O)O2)O1` (relative stereo), the results for the IC50 in experiment [1], in experiment [2] and in experiment [3] were 8.8 µM, 7.2 µM and less than 10 µM, respectively.
Taken in the same sequence, the figures for `CCCCCCCCCCCCC[C@H](O)[C@@H]1CC[C@@H]([C@H]2CC[C@H]([C@@H](O)CCCC(O)CCCCCC3=C[C@H](C)OC3=O)O2)O1` (relative stereo) were 6.4 µM, 6.6 µM and less than 10 µM.

The values are drawn from ChEMBL document CHEMBL2021823, “Antiproliferative acetogenins from a Uvaria sp. from the Madagascar dry forest” (J Nat Prod, 2012).
